ChEMBL document CHEMBL4342502, “Synthesis and Antichlamydial Activity of Molecules Based on Dysregulators of Cylindrical Proteases” (J Med Chem, 2020)
Calls of active or inactive are those of the source. The rule behind the calls is not given here.

What was measured:
Chlamydia trachomatis [1] = assay: (§1) Anti-Chlamydial activity against Chlamydia trachomatis Serovar LGV-L2 infected in Hep2 cells assessed as reduction in size and number of chlamydial inclusion at 4 ug/ml treated at 8 hrs post-infection and 24 hrs later re-infecting fresh Hep2 cells monolayer with infected cells and measured at 24 hrs post re-infection by immunofluorescence staining based microscopy analysis; assay type: functional, organism-based
In short: (§2)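 HEp-2 cells in DMEM with 10% FBS, infected with C. trachomatis L2 at MOI 1. Compounds added 8 hpi in triplicate; DMSO stocks at 50 mg/mL. At 24 hpi lysates collected in sucrose storage medium, frozen at −80 °C, and used to infect fresh HEp-2 monolayers in 10-fold dilutions. After 24 h, stained with goat anti-MOMP and Alexa488 secondary. Inclusions counted in 15 fields at 20x; IFU = mean count per field corrected for dilution.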

HEp-2 = assay: Toxicity in human Hep2 cells infected with Chlamydia trachomatis Serovar LGV-L2 assessed as cell morphology at 50 ug/ml treated at 8 hrs post-infection and measured at 24 hrs post-infection by phase contrast microscopy; assay type: cell-based
In short: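 HEp-2 cells grown in DMEM with 2% L-glutamine and 10% FBS at 37 °C, infected with C. trachomatis serovar L2. Compound at 50 μg/mL added 8 h post-infection, then incubated 16 h more (24 h total). Cell morphology and viability checked by phase-contrast microscopy alongside untreated infected cells.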

Chlamydia trachomatis [2] = assay: as §1, with “at 1” for “at 4”; assay type: functional, organism-based; in short: as §2
Chlamydia trachomatis [3] = assay: as §1, with “Anti-chlamydial activity” for “Anti-Chlamydial activity”, “in” for “in size and number of”, “inclusion growth by measuring appearance of small and irregular inclusions” for “inclusion”, “at 128” for “at 4”; assay type: functional, organism-based; in short: as §2
Cryptococcus neoformans = assay: Antifungal activity against Cryptococcus neoformans var. grubii H99 ATCC […] as fungal growth inhibition at 32 ug/ml measured after 16 hrs by broth microdilution method; assay type: functional, organism-based; conditions: var. grubii H99 ATCC 208821
[4] = Mutagenicity in Drosophila melanogaster somatic cells assessed as frequency of clone formation in ST crosses at 0.25 to 1 mM by SMART assay; assay type: ADME; conditions: 1000 µM
In short: (§3)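 Drosophila SMART wing-spot assay, ST and HB crosses. Third-instar larvae (72 ± 4 h) placed on hydrated instant mashed potato medium containing compound at 0.25, 0.5 or 1.0 mM final. Negative control: water with 1% Tween-80 and 3% ethanol. Statistics by Frei and Würgler two-sided U test, P≤0.05.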

HaCaT = assay: Cytotoxicity against immortal human HaCaT cells assessed as reduction in cell viability at 50 ug/ml after 24 hrs by CCK-8 assay; assay type: cell-based
In short: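 HeLa 229 and HaCaT cells in DMEM with 10% FBS and 1% penicillin/streptomycin, 37 °C, 5% CO2, seeded at 5000 cells/well. Next day treated with 50 μg/mL in triplicate, with matching DMSO controls. After 24 h, CCK-8 added for 2 h; corrected absorbance read at 450 nm.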

Chlamydia trachomatis [5] = assay: as §1, with “Anti-chlamydial activity” for “Anti-Chlamydial activity”, “in” for “in size and number of”, “chlamydial infectivity by measuring decrease in” for “chlamydial”, “inclusion forming units” for “inclusion”, “at 50” for “at 4”; assay type: functional, organism-based; in short: as §2
Escherichia coli [6] = assay: Antibacterial activity against Escherichia coli K12 assessed as bacterial growth inhibition at 32 ug/ml measured after 16 hrs by broth microdilution method; assay type: functional, organism-based; conditions: K-12
In short: (§4)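 Broth microdilution in Mueller Hinton broth, triplicate. Direct colony suspension at 1.5 x 10^8 CFU/mL diluted to ~10^5 CFU/mL. Serial dilutions made from DMSO stocks at 1 mg/mL; vancomycin positive control, blank medium negative control. Incubated 16 h at optimum temperature. MIC is the lowest concentration without visible growth at 600 nm; mean of triplicate determinations.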

[7] = Hepatic intrinsic clearance in human liver microsomes at 1 ug/ml measured per kg body weight up to 60 mins by LC-MS/MS analysis; assay type: ADME, Microsome; conditions: 1 h
[8] = Half life in human liver microsomes at 1 ug/ml measured up to 60 mins by LC-MS/MS analysis; assay type: ADME, Microsome; conditions: microsomes, 1 h
In short: (§5)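 Human liver microsomes (1.0 mg/mL protein) in 100 mM phosphate pH 7.4 with 10 mM MgCl2 and 2 mM NADPH, preincubated 10 min at 37 °C. Reaction started with compound at 1 μg/mL. Sampled at 0, 5, 15, 20, 30, 45 and 60 min and quenched in methanol with internal standard. Controls: no NADPH (negative), testosterone (positive). Analysed by LC-MS/MS, triplicate.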

Candida albicans = assay: Antifungal activity against Candida albicans ATCC 90028 assessed as fungal growth inhibition at 32 ug/ml measured after 16 hrs by broth microdilution method; assay type: functional, organism-based
[9] = Stability of the compound in simulated gastric fluid at 50 uM and pH 1.2 at 37 degree C measured up to 120 mins by HPLC-ESI/MS analysis; conditions: simulated gi fluid, pH 1.2, 2 h
[10] = Stability of compound in mouse pre-heated plasma at 50 uM incubated up to 120 mins by HPLC-ESI/MS analysis; assay type: ADME, cell-free; conditions: 2 h
In short: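 Compounds from 2.5 mM DMSO stocks incubated at 50 μM final in mouse plasma diluted to 80% with PBS, preheated, 37 °C, shaking. Sampled at 0, 15, 30, 60, 90 and 120 min and quenched with cold acetonitrile. Centrifuged; supernatant analysed by HPLC-ESI-MS. Peak area reported relative to time zero. Enalapril positive control; triplicate.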

Escherichia coli [11] = assay: Antibacterial activity against Escherichia coli ATCC 25922 assessed as bacterial growth inhibition at 32 ug/ml measured after 16 hrs by broth microdilution method; assay type: functional, organism-based
Chlamydia trachomatis [12] = assay: Anti-chlamydial activity against Chlamydia trachomatis Serovar LGV-L2 infected in Hep2 cells assessed as inhibition of chlamydial inclusion at 50 ug/ml treated at 8 hrs post infection and measured at 24 hrs post-infection by immunofluorescence assay; assay type: functional, organism-based
In short: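 HEp-2 cells infected with C. trachomatis serovar L2. Compounds at 50 μg/mL added 8 hpi; inclusion number and size assessed by immunofluorescence at 24 hpi against untreated cells. Cell morphology and viability checked by phase-contrast microscopy.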

[13] = Intrinsic clearance in human liver microsomes at 1 ug/ml measured per mg protein up to 60 mins by LC-MS/MS analysis; assay type: ADME, Microsome; conditions: microsomes, 1 h; in short: as §5
Staphylococcus aureus [14] = assay: Antibacterial activity against Staphylococcus aureus JE2 assessed as bacterial growth inhibition at 32 ug/ml measured after 16 hrs by broth microdilution method; assay type: functional, organism-based; in short: as §4
Staphylococcus aureus [15] = assay: Antibacterial activity against methicillin-resistant Staphylococcus aureus ATCC 43300 assessed as bacterial growth inhibition at 32 ug/ml measured after 16 hrs by broth microdilution method; assay type: functional, organism-based
[16] = Mutagenicity in Drosophila melanogaster somatic cells assessed as frequency of clone formation in HB crosses at 0.25 to 1 mM by SMART assay; assay type: ADME; conditions: 1000 µM; in short: as §3
[17] = Stability of compound in human liver microsomes at 1 ug/ml measured up to 60 mins in absence of NADPH by LC-MS/MS analysis; assay type: ADME, Microsome; conditions: 1 h; in short: as §5
Klebsiella pneumoniae = assay: Antibacterial activity against Klebsiella pneumoniae ATCC 700603 assessed as bacterial growth inhibition at 32 ug/ml measured after 16 hrs by broth microdilution method; assay type: functional, organism-based
Acinetobacter baumannii = assay: Antibacterial activity against Acinetobacter baumannii ATCC 19606 assessed as bacterial growth inhibition at 32 ug/ml measured after 16 hrs by broth microdilution method; assay type: functional, organism-based; conditions: ATCC 19606 = CIP 70.34 = JCM 6841
[18] = Toxicity in Drosophila melanogaster assessed as survival rate at 0.25 to 1 mM; conditions: 1000 µM
In short: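 Drosophila SMART assay using third-instar larvae (72 ± 4 h) from ST and HB crosses. Larvae exposed in hydrated instant mashed-potato medium at 0.25, 0.5 and 1.0 mM final. Vehicle control: water with 1% Tween-80 and 3% ethanol. Survival of treated groups compared statistically with the vehicle control.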

Pseudomonas aeruginosa = assay: Antibacterial activity against Pseudomonas aeruginosa ATCC 27853 assessed as bacterial growth inhibition at 32 ug/ml measured after 16 hrs by broth microdilution method; assay type: functional, organism-based
HeLa 229 = assay: Cytotoxicity against human HeLa 229 cells assessed as cell viability at 50 ug/ml after 24 hrs by CCK-8 assay relative to control; assay type: cell-based; conditions: hela 229, 24 h
In short: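 HeLa 229 cells kept in DMEM with 10% FBS and 1% penicillin/streptomycin at 37 °C, 5% CO2. Seeded at 5000 cells/well and dosed next day at 50 μg/mL in triplicate for 24 h, against DMSO-matched controls. CCK-8 reagent added for 2 h, then corrected absorbance read at 450 nm.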

[19] = Drug metabolism in human liver microsomes assessed as amount of drug modified at 1 ug/ml […] in presence of NADPH by LC-MS/MS analysis; assay type: ADME, Microsome; conditions: read-out: Drug metabolism
Haemophilus influenzae = assay: Antimicrobial activity against Haemophilus influenzae H2192 assessed as bacterial growth inhibition measured after 18 to 20 hrs; assay type: functional
Chlamydia trachomatis [20] = assay: as §1, with “at 50” for “at 4”; assay type: functional, organism-based; in short: as §2
Neisseria meningitidis = assay: Antimicrobial activity against Neisseria meningitidis MC58 assessed as bacterial growth inhibition measured after 18 to 20 hrs; assay type: functional
Chlamydia trachomatis [21] = assay: as §1, with “Anti-chlamydial activity” for “Anti-Chlamydial activity”, “in” for “in size and number of”, “inclusion growth by measuring appearance of small and irregular inclusions” for “inclusion”, “at 3” for “at 4”; assay type: functional, organism-based; in short: as §2

For `CC[C@H]1OC(=O)[C@H](C)[C@@H](O[C@H]2C[C@@](C)(OC)[C@@H](O)[C@H](C)O2)[C@H](C)[C@@H](O[C@@H]2O[C@H](C)C[C@H](N(C)C)[C@H]2O)[C@](C)(O)C[C@@H](C)CN(C)[C@H](C)[C@@H](O)[C@]1(C)O`, the inhibition (Chlamydia trachomatis [1]) was “Active”.

In the case of `CC(C)(Sc1ccc(C(F)(F)F)cn1)C(=O)NCCCc1ccccc1`, the Activity (HEp-2) is reported as “Toxic”.

In the case of `C[C@H]1c2cccc(O)c2C(=O)C2=C(O)[C@]3(O)C(=O)C(C(N)=O)=C(O)[C@@H](N(C)C)[C@@H]3[C@@H](O)[C@@H]21`, the inhibition (Chlamydia trachomatis [2]) is reported as “Active”.

For `CN[C@@H]1[C@H](O)[C@H](NC)[C@H]2O[C@@]3(O)C(=O)C[C@@H](C)O[C@H]3O[C@@H]2[C@H]1O`, the inhibition (Chlamydia trachomatis [3]) was “Active”.

In the case of `CC(C)(C(=O)NCCOc1ccccc1)S(=O)(=O)c1ccc(C(F)(F)F)cc1`, the inhibition (Cryptococcus neoformans) is reported as “inactive”, the Activity [4] is reported as “Non-Toxic” and the Activity (HaCaT) is reported as “Non-Toxic”. For the same molecule, the inhibition (Chlamydia trachomatis [5]) was “Active”, the inhibition (Escherichia coli [6]) was “inactive” and the CLH [7] was 110 L/h/kg. For the same molecule, the t1/2 [8] was 2.98 min, the inhibition (Candida albicans) was “inactive” and the Stability [9] was “Stable”. The Stability [10] was “Stable”, the inhibition (Escherichia coli [11]) was “inactive” and the inhibition (Chlamydia trachomatis [12]) was “Active”. The microsomal intrinsic clearance [13] was 233.77 µL/min, the inhibition (Staphylococcus aureus [14]) was “inactive” and the inhibition (Staphylococcus aureus [15]) was “inactive”. The Activity [16] was “Non-Toxic”, the Stability [17] was “Stable” and the inhibition (Klebsiella pneumoniae) was “inactive”. For the same molecule, the inhibition (Acinetobacter baumannii) was “inactive”, the Activity [18] was “Non-Toxic” and the inhibition (Pseudomonas aeruginosa) was “inactive”. The Activity (HeLa 229) was < 65% and the metabolised at 10 min, 1 ug/ml [19] was 90%.

For `CC(C)(C(=O)NCCCc1ccccc1)S(=O)(=O)c1ccc(C(F)(F)F)cn1`, the Activity (Haemophilus influenzae) was 8 µg/mL, the inhibition (Chlamydia trachomatis [5]) was “Active” and the inhibition (Chlamydia trachomatis [20]) was “Active”. It also gave an Activity (Neisseria meningitidis) of 16 µg/mL.

In the case of `CC1(C)S[C@@H]2[C@H](NC(=O)Cc3ccccc3)C(=O)N2[C@H]1C(=O)O`, the inhibition (Chlamydia trachomatis [21]) is reported as “Active”.
